In ChEMBL document CHEMBL3525942, “Disposition and metabolism of [14C]SB-649868, an orexin 1 and 2 receptor antagonist, in humans” (Drug Metab Dispos, 2011):

Experiments:
Assay type in all cases: ADME, organism-based
Design in all cases: dosed compound name [14C]SB-649868
Details in all cases: in vivo
[1] = Drug excretion in human urine at 30 mg, po single dose measured at 0 to 24 hrs
Procedure, shortened: (§1)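 After one oral 30 mg [14C] dose in eight healthy men, urine was collected at 0–6, 6–12 and 12–24 h, then every 24 h to 216 h. Feces were collected every 24 h to 216 h and homogenized 1:1 with water. Radioactivity was counted by LSC in triplicate aliquots. Results given as cumulative % of dose, mean (S.D.).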

[2] = test system: Homo sapiens; assay: Total drug excretion in human at 30 mg, po single dose measured at 0 to 168 hrs; procedure, shortened: as §1
[3] = test system: Homo sapiens; assay: Tmax in human plasma assessed as total radioactivity at 30 mg, po single dose
Procedure, shortened: (§2)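 Eight healthy men given one oral capsule of [14C] drug, 30 mg (approx. 70 µCi), with 160 ml water. Blood in K-EDTA tubes from pre-dose to 96 h, chilled and spun at 4°C. Plasma read by LSC in triplicate 0.25 ml aliquots, quench-corrected and background-subtracted. Noncompartmental analysis: Cmax and tmax read from the data, t1/2 = ln2/λz, AUC by linear-up/log-down trapezoids. Geometric means.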

[4] = test system: Homo sapiens; assay: Total drug excretion in human at 30 mg, po single dose measured at 0 to 12 hrs; procedure, shortened: as §1
[5] = test system: Homo sapiens; assay: Total drug excretion in human at 30 mg, po single dose measured at 0 to 48 hrs; procedure, shortened: as §1
[6] = Drug excretion in human feces at 30 mg, po single dose measured at 0 to 96 hrs; procedure, shortened: as §1
[7] = Drug excretion in human urine at 30 mg, po single dose measured at 0 to 6 hrs; procedure, shortened: as §1
[8] = Drug excretion in human urine at 30 mg, po single dose measured at 0 to 12 hrs; procedure, shortened: as §1
[9] = test system: Homo sapiens; assay: Total drug excretion in human at 30 mg, po single dose measured at 0 to 192 hrs; procedure, shortened: as §1
[10] = test system: Homo sapiens; assay: Total drug excretion in human at 30 mg, po single dose measured at 0 to 72 hrs
Procedure, shortened: (§3)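 Healthy male volunteers (n=8) given single oral 30 mg (approx. 70 µCi) [14C]-labelled dose in a capsule with 160 ml water. Urine collected pre-dose, 0–6, 6–12, 12–24 h, then 24 h intervals to 216 h; feces at 24 h intervals to 216 h, homogenized 1:1 with water. Triplicate aliquots counted by LSC with quench correction and background subtraction; cumulative excretion expressed as % of dose.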

[11] = Drug excretion in human urine at 30 mg, po single dose measured at 0 to 72 hrs; procedure, shortened: as §1
[12] = test system: Homo sapiens; assay: AUC (0 to infinity) in human plasma assessed as total radioactivity at 30 mg, po single dose; procedure, shortened: as §2
[13] = test system: Homo sapiens; assay: Apparent half life in human plasma assessed as total radioactivity at 30 mg, po single dose; procedure, shortened: as §2
[14] = test system: Homo sapiens; assay: Cmax in human plasma assessed as total radioactivity at 30 mg, po single dose; procedure, shortened: as §2
[15] = Drug excretion in human urine at 30 mg, po single dose measured at 0 to 144 hrs; procedure, shortened: as §1
[16] = Drug excretion in human urine at 30 mg, po single dose measured at 0 to 192 hrs; procedure, shortened: as §1
[17] = Drug excretion in human urine at 30 mg, po single dose measured at 0 to 168 hrs; procedure, shortened: as §1
[18] = test system: Homo sapiens; assay: Total drug excretion in human at 30 mg, po single dose measured at 0 to 216 hrs; procedure, shortened: as §1
[19] = Drug excretion in human feces at 30 mg, po single dose measured at 0 to 72 hrs; procedure, shortened: as §1
[20] = test system: Homo sapiens; assay: Total drug excretion in human at 30 mg, po single dose measured at 0 to 24 hrs; procedure, shortened: as §1
[21] = test system: Homo sapiens; assay: Total drug excretion in human at 30 mg, po single dose measured at 0 to 120 hrs; procedure, shortened: as §1
[22] = Drug excretion in human urine at 30 mg, po single dose measured at 0 to 216 hrs; procedure, shortened: as §1
[23] = Drug excretion in human feces at 30 mg, po single dose measured at 0 to 168 hrs; procedure, shortened: as §1
[24] = Drug excretion in human urine at 30 mg, po single dose measured at 0 to 96 hrs; procedure, shortened: as §1
[25] = Drug excretion in human feces at 30 mg, po single dose measured at 0 to 144 hrs; procedure, shortened: as §1
[26] = Drug excretion in human feces at 30 mg, po single dose measured at 0 to 192 hrs; procedure, shortened: as §1
[27] = Drug excretion in human urine at 30 mg, po single dose measured at 0 to 120 hrs; procedure, shortened: as §1
[28] = test system: Homo sapiens; assay: Total drug excretion in human at 30 mg, po single dose measured at 0 to 96 hrs; procedure, shortened: as §3
[29] = Drug excretion in human feces at 30 mg, po single dose measured at 0 to 24 hrs; procedure, shortened: as §1
[30] = test system: Homo sapiens; assay: AUC (0 to t) in human plasma assessed as total radioactivity at 30 mg, po single dose; procedure, shortened: as §2
[31] = test system: Homo sapiens; assay: Total drug excretion in human at 30 mg, po single dose measured at 0 to 6 hrs; procedure, shortened: as §3
[32] = Drug excretion in human feces at 30 mg, po single dose measured at 0 to 48 hrs; procedure, shortened: as §1
[33] = test system: Homo sapiens; assay: Total drug excretion in human at 30 mg, po single dose measured at 0 to 144 hrs; procedure, shortened: as §1
[34] = Drug excretion in human feces at 30 mg, po single dose measured at 0 to 120 hrs; procedure, shortened: as §1
[35] = Drug excretion in human feces at 30 mg, po single dose measured at 0 to 216 hrs; procedure, shortened: as §1
[36] = Drug excretion in human urine at 30 mg, po single dose measured at 0 to 48 hrs; procedure, shortened: as §1

Q: For `C[14c]1nc(C(=O)N2CCCC[C@H]2CNC(=O)c2cccc3occc23)c(-c2ccc(F)cc2)s1`, which Radiolabel recovery [1] is on record?
A: The Radiolabel recovery was 8.9%.

Q: And the Radiolabel recovery [2]?
A: Its Radiolabel recovery is 89.7%.

Q: What about the Radiolabel recovery [3] of the same molecule?
A: Its Radiolabel recovery is 4 h.

Q: And the Radiolabel recovery [4]?
A: The Radiolabel recovery was 5.9%.

Q: And the Radiolabel recovery [5]?
A: Its Radiolabel recovery is 47.5%.

Q: What about the Radiolabel recovery [6] of the same molecule?
A: Its Radiolabel recovery is 69.6%.

Q: What about the Radiolabel recovery [7] of the same molecule?
A: The Radiolabel recovery was 2.3%.

Q: And the Radiolabel recovery [8]?
A: Its Radiolabel recovery is 5.9%.

Q: What about the Radiolabel recovery [9] of the same molecule?
A: The Radiolabel recovery was 90.5%.

Q: And the Radiolabel recovery [10]?
A: Its Radiolabel recovery is 71.3%.

Q: And the Radiolabel recovery [11]?
A: The Radiolabel recovery was 11.3%.

Q: And the Radiolabel recovery [12]?
A: Its Radiolabel recovery is 37.3 ugequiv.hr/ml.

Q: What about the Radiolabel recovery [13] of the same molecule?
A: Its Radiolabel recovery is 39.3 h.

Q: And the Radiolabel recovery [14]?
A: Its Radiolabel recovery is 1.66 ugequiv/ml.

Q: What about the Radiolabel recovery [15] of the same molecule?
A: The Radiolabel recovery was 11.9%.

Q: What about the Radiolabel recovery [16] of the same molecule?
A: Its Radiolabel recovery is 12%.

Q: What about the Radiolabel recovery [17] of the same molecule?
A: The Radiolabel recovery was 11.9%.

Q: And the Radiolabel recovery [18]?
A: Its Radiolabel recovery is 91.1%.

Q: And the Radiolabel recovery [19]?
A: Its Radiolabel recovery is 60%.

Q: What about the Radiolabel recovery [20] of the same molecule?
A: Its Radiolabel recovery is 10.8%.

Q: And the Radiolabel recovery [21]?
A: Its Radiolabel recovery is 87.3%.

Q: And the Radiolabel recovery [22]?
A: Its Radiolabel recovery is 12%.

Q: What about the Radiolabel recovery [23] of the same molecule?
A: The Radiolabel recovery was 77.7%.

Q: And the Radiolabel recovery [24]?
A: Its Radiolabel recovery is 11.6%.

Q: What about the Radiolabel recovery [25] of the same molecule?
A: Its Radiolabel recovery is 76.8%.

Q: And the Radiolabel recovery [26]?
A: The Radiolabel recovery was 78.5%.

Q: What about the Radiolabel recovery [27] of the same molecule?
A: Its Radiolabel recovery is 11.7%.

Q: What about the Radiolabel recovery [28] of the same molecule?
A: Its Radiolabel recovery is 81.2%.

Q: And the Radiolabel recovery [29]?
A: Its Radiolabel recovery is 1.9%.

Q: And the Radiolabel recovery [30]?
A: Its Radiolabel recovery is 31 ugequiv.hr/ml.

Q: What about the Radiolabel recovery [31] of the same molecule?
A: The Radiolabel recovery was 2.3%.

Q: What about the Radiolabel recovery [32] of the same molecule?
A: Its Radiolabel recovery is 36.8%.

Q: What about the Radiolabel recovery [33] of the same molecule?
A: Its Radiolabel recovery is 88.7%.

Q: And the Radiolabel recovery [34]?
A: The Radiolabel recovery was 75.6%.

Q: And the Radiolabel recovery [35]?
A: The Radiolabel recovery was 79.1%.

Q: What about the Radiolabel recovery [36] of the same molecule?
A: Its Radiolabel recovery is 10.7%.
